The test system of this test is HeLa. Kind of test: Antiproliferative activity against human HeLa cells assessed as inhibition of cell growth incubated for 24 hrs by MTT assay. It is filed as functional, cell-based. Put shortly:
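Cells kept in DMEM with 10% FBS and 1% antibiotic-antimycotic at 37 °C and 5% CO2. Seeded at 8 × 10^3 cells per 100 μL and left 24 h, then exposed 24 h to 5, 10, 20, 50 or 100 μM. MTT at 0.5 mg/mL in HBSS was added for 2–4 h at 37 °C in the dark. Formazan was dissolved in DMSO, A570 was read, and IC50 was derived.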

Take `C[C@@H](C[C@@H](O)[C@H](O)C(C)(C)O)[C@@H]1CC[C@]2(C)C3=CC[C@H]4C(C)(C)[C@H](O)CC[C@]4(C)[C@H]3CC[C@@]12C`: the IC50 is more than 100 µM.

The values are drawn from ChEMBL document CHEMBL6083205, “A comprehensive apoptotic assessment of niloticin in cervical cancer cells: a tirucallane-type triterpenoid from Aphanamixis polystachya (Wall.) Parker” (RSC Med Chem, 2024).
